Screening results (PubChem BioAssay)
Exocytosis inh – lytic granule exocytosis inhibition | TALL-104 LAMP-1 surface exposure, flow cytometry; cells stimulated with thapsigargin and PMA | inhibition, % at 10 µM | 360,000 tested, 0.66% active | AID 651702;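 active = inhibition above about 55%, limit read from the data; inconclusive = no clear call, values can overlap the other calls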
MC4R antagonist – human MC4R antagonism in cAMP assay | MC4R-expressing cells, MTII-stimulated cAMP, LANCE TR-FRET | inhibition, % at 6.5 µM | 360,000 tested, 0.48% active | P32245;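 active = inhibition above its plate's cutoff, the mean of tested wells on that plate plus 3 SD, cut at about 29% in these data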;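 also: 0% = Melanotan II alone and 100% = Melanotan II plus saturating MCL0020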
Target sequence (P32245 whole entry, looked up): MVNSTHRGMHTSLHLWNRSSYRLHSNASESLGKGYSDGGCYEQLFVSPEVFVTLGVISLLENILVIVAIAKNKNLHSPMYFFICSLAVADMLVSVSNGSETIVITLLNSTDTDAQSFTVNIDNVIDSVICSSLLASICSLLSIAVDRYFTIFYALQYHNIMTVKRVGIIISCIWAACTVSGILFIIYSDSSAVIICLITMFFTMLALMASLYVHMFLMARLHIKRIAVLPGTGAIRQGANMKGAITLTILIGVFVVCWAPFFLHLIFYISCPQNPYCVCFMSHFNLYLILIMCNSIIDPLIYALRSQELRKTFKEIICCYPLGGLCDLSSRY
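Assay system: U2OS cells stably expressing human melanocortin 4 receptor (MC4R) / Dosing: 6.5 µM / Timing: compound 30 min, challenge 1 h, detection 1 h / Measured by: Eu-cAMP/anti-cAMP TR-FRET, emission 671 nm / Replicates: singlicate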
Myeloid diff MLP – promotes myeloid progenitor differentiation; ER-HoxA9 myeloid progenitors, lysozyme-GFP differentiation, flow cytometry; calls only at 10 µM; 360,000 tested, 1% active; AID 624256;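 active = normalized GFP-positive differentiation at or above the plate's own cutoff, the solvent-only control mean plus 3 SD; inconclusive = no clear call, values can overlap the other calls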;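 also: cells exposed to compound for four days before flow analysis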
MC4R ag barr – human MC4R agonism via beta-arrestin. 360,000 tested, 0.98% active. U2OS MC4R beta-arrestin complementation, luminescence; percent of melanotan II response, DMSO zero. P32245. activation, % at 8.9 µM;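 active = activation above a per-plate cutoff, the mean activation of sample wells on that plate plus 3 SD, cut at about 8% in these data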
EBI2 antag – blocks human EBI2 receptor beta-arrestin signaling; AID 651636; P32249; EBI2 beta-arrestin recruitment, luminescence, 7a,25-OHC stimulated; 360,000 tested, 0.81% active; inhibition, % at 5 µM; in the data active = inhibition above about 38%;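 also: enzyme fragment complementation signal reports receptor beta-arrestin coupling in cells; 0% = agonist plus DMSO wells and 100% = wells without agonist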
Granule exo CP1 – lytic granule exocytosis inhibition; shares compounds with Exocytosis inh; TALL-104 cells, LAMP-1 externalization, flow cytometry; stimulated with PMA plus thapsigargin; inhibition, % at 10 µM; 1,500 tested, 11% active; AID 651954; in the data active = inhibition above about 60%;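 also: 0% = stimulated vehicle wells and 100% = unstimulated wells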
* marks the source's active call; other numbers are inactive results; i = inactive; ? = inconclusive; nt = not tested or not shown. A selection: hits, their analogues and other compounds. The true share with any hit is near 3.7%.

SMILES	Exocytosis inh	MC4R antagonist	Myeloid diff MLP	MC4R ag barr	EBI2 antag	Granule exo CP1
COc1ccccc1/C=C/CN1CCCC(CO)(CCc2ccccc2)C1 (stereo not given)	58*	8	i	0	10	-5
COc1ccc(Br)cc1C(=O)NC(=S)Nc1ccc(Cl)c(C(=O)O)c1	1	7	i	0	9	nt
O=C(COC(=O)c1ccco1)NC1CCCC1	72*	8	i	-3	-5	-13
COC(=O)CCS(=O)(=O)c1nc(-c2ccccc2)cc(C(F)(F)F)n1	87*	28	?	-2	21	20
CSc1nnc(-c2sc3cc(C(F)(F)F)cnc3c2-c2ccccc2)n1C	-2	-8	i	0	8	nt
Cc1ccc(C)c(S(=O)(=O)N2CCCC2CNC(=O)C(=O)NCCc2ccco2)c1 (stereo not given)	-5	14	i	-1	-2	nt
CCc1nc2ccc(C(=O)Nc3cc(-c4ccccc4)ccc3OC)cn2c1N(CC)CCN(C)C	60*	2	i	-1	-3	48
CC(C)C1Cc2[nH][nH]c(=O)c2C(C2CC2)O1 (stereo not given)	6	nt	i	nt	-11	nt
COc1ccc(C2c3cc4c(cc3OC(N3CCOCC3)C2C)OCO4)c(OC)c1 (stereo not given)	-2	8	i	1	10	nt
COc1ccc(NC(=O)C2CCN(C(=O)C3CC(=O)N(c4ccc(C)cc4)C3)CC2)c(OC)c1 (stereo not given)	69*	14	i	-1	1	-14
Cc1c(C)n(-c2ccccc2)c2ncnc(NCCN(C)C)c12	65*	2	i	-1	9	-10
NC(=O)c1ccsc1NC(=O)c1ccc(S(=O)(=O)N2CCCC2)cc1	-3	4	i	0	1	nt
COc1ccccc1CNC(=O)Cn1nc(C)c([N+](=O)[O-])c1C	-3	6	i	0	7	nt
Cc1ccc(NS(=O)(=O)c2cccc(C(=O)NCCc3c[nH]c4ccccc34)c2)c(C)c1	62*	4	i	-2	24	1
CN1CCN(Cc2nc3ccccc3c(=O)n2Cc2nc(-c3ccc([N+](=O)[O-])cc3)cs2)CC1	75*	15	i	1	-10	97*
CCC(CC)C(C(=O)NCc1ccccc1)N1CCN(C(=O)C2CCCO2)CC1 (stereo not given)	-4	nt	i	nt	-2	nt
Cc1cccc2nc3ccccc3cc12	-7	-8	i	-3	-7	nt
Nc1sccc1C(=O)c1ccc(Cl)cc1	82*	5	i	0	-8	-3
CSCC[C@H](N)C(=O)N1CCC(C(=O)N[C@H](C)C(=O)Nc2ccc(C(C)C)cc2)CC1	-2	8	i	-1	1	nt
O=C(Nc1ccccc1-c1nnc(SCc2ccccc2)o1)c1ccccc1	67*	2	i	-1	-3	-10
COc1cc(CNC(C)(C)CO)cc(Br)c1OCc1ccc(Cl)cc1Cl	79*	4	?	6	-9	28
COc1ccc(CCN2CCCC(CN(C)Cc3cccc(OC)c3)C2)cc1 (stereo not given)	56*	0	i	-2	-3	-14
Cn1cnnc1SCC(=O)Nc1ccc(N2CCCCC2)cc1	0	-4	i	-1	-16	nt
CCN(CC)CC(O)Cn1c(C)c(-c2ccccc2)c2cc([N+](=O)[O-])ccc21 (stereo not given)	58*	16	i	4	5	10
CCCOc1ccc(-c2nc(N3CCN(CC)CC3)c3ccccc3n2)cc1	82*	3	i	1	1	-10
SMILES	Exocytosis inh	MC4R antagonist	Myeloid diff MLP	MC4R ag barr	EBI2 antag	Granule exo CP1
C[C@H](O)[C@@H]1CN2CCc3c([nH]c4ccc(-c5ccc6c(c5)OCO6)cc34)[C@@H]2C[C@@H]1N(C)C(=O)Nc1ccc(F)cc1	65*	-8	i	-1	26	1
OC[C@@H]1CN(Cc2ccccc2)C[C@H](n2cnc3c(NCc4ccncc4)ncnc32)O1	11	0	i	4	-1	nt
COc1ccc(CNC2CCN(Cc3ccccc3)CC2)cc1	60*	-5	i	1	-1	-3
S=C(NCCCN1CCOCC1)N1CCN(c2nc(-c3ccc(Cl)cc3)cs2)CC1	77*	15	i	1	40	47
COc1ccccc1N(CC(=O)Nc1cccc(C(F)(F)F)c1)S(C)(=O)=O	80*	9	i	-2	-3	-10
O=C(CCN1CCCCC1)c1ccc2c(c1)OCO2	80*	24	i	-1	-5	13
COc1ccc(CC(=O)OCC(=O)c2c[nH]c3ccccc23)cc1	-1	3	i	-1	3	nt
COc1ccccc1N(CC(=O)Nc1ccc2c(c1)OCCO2)S(=O)(=O)c1ccc(C)cc1	73*	26	i	2	0	-10
COc1cc(OC)cc(C(=O)N[C@H](C(=O)OCC(=O)c2ccc(C)c([N+](=O)[O-])c2)C(C)C)c1	-3	-2	i	2	7	nt
COC(=O)c1cc(NC(=O)CSC2=NCCS2)cc(C(=O)OC)c1	-1	4	nt	0	0	nt
COC(=O)c1c(C)oc(C)c1S(=O)(=O)N1CCOCC1	-4	3	i	-1	-7	nt
O=C(Nc1ccccc1Cl)c1cc(C2CCCN(S(=O)(=O)c3cccs3)C2)on1 (stereo not given)	-4	18	i	0	-4	nt
COc1ccc(CCN2CCCC(CN(C)Cc3cc(OC)ccc3OC)C2)cc1 (stereo not given)	72*	6	i	-1	5	-14
CCN(Cc1ccc(OC)c(COC)c1)CC1CCCN(CCc2cccc(OC)c2)C1 (stereo not given)	72*	7	i	0	-9	-12
O=C(O)CCCCCCCCCCCNC(=O)NC12CC3CC(CC(C3)C1)C2	80*	7	i	-2	-4	-3
COc1ccc(CN2CCCC(CO)(Cc3ccc(F)cc3)C2)c(OC)c1OC (stereo not given)	61*	21	i	2	7	-15
CN(CCCNC(=O)c1ccc(CS(=O)c2ccc(Br)cc2)o1)Cc1ccccc1 (stereo not given)	1	4	i	-2	-11	nt
CCCCCC/C=C/c1ccc(OC)c([C@H]2[C@H]3C=CC[C@@H](C)[C@@H]3C(=O)N2Cc2ccccc2)c1	67*	6	i	-2	6	-3
CS(=O)(=O)c1nc(-c2ccc(F)cc2)cc(C(F)(F)F)n1	86*	12	i	-2	10	18
CCN(CC)S(=O)(=O)c1cccc(C(=O)OCC(=O)NC(C)c2ccccc2)c1 (stereo not given)	2	9	i	-1	-3	nt
Cc1ccc(S(=O)(=O)N2CCN(C(=S)NCc3ccc4c(c3)OCO4)CC2)cc1	75*	-2	i	0	5	-4
